Source: PubChem BioAssay (Broad Institute)
Many of the other results were omitted from the sample, so hits are more common in it than they were.
ERp5 block: ERp5 (human) disulfide isomerase inhibition; Q15084; ERp5 insulin aggregation, absorbance 650 nm, 90 min; inhibition, % at 9.99 µM; 350,000 compounds, 0.05% hits; AID 651711;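 active = mean replicate inhibition above about 25%, with every replicate also reaching it, limit read from the data, passing the limit was not always enough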
Target sequence (Q15084 whole entry, looked up): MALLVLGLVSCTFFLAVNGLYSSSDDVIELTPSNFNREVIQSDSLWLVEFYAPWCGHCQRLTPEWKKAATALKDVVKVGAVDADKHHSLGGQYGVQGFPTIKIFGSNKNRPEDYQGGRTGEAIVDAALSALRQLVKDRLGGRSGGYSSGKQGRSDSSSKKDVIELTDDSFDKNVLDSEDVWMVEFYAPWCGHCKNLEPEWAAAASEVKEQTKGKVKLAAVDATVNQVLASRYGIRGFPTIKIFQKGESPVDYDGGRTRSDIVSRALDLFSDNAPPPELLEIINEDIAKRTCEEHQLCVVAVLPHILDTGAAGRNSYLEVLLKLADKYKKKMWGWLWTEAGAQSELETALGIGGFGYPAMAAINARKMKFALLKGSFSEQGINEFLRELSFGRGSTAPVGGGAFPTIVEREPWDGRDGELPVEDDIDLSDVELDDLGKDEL
PDI turbidity: inhibitors of human protein disulfide isomerase; 350,000 compounds, 0.052% hits; AID 588391; PDI insulin aggregation turbidity, A650, 90 min; inhibition, % at 10 µM;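 active = mean inhibition across replicates of 30% or more, whatever share of single replicates reach that level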
FGF22 binding: shifts melting point of recombinant human FGF22 | recombinant FGF22 thermal shift, SYPRO orange fluorescence; percent of sucrose octasulfate shift, DMSO zero | activity (Tm shift, normalised), % at 9.99 µM | 340,000 compounds, 1.5% hits | AID 651658;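 active = mean Tm shift, scaled 0 neutral to 100 positive control, at about 1.3% or above, every replicate too, limit read from the data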
S100A4 inh HTS: inhibitors of human S100A4 binding to myosin IIA peptide | 360,000 compounds, 0.14% hits | inhibition, % at 10.7 µM | P26447 | S100A4/TAMRA-MyoIIA peptide fluorescence polarization | AID 652163;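 active = mean inhibition of at least 70% across replicates, with every replicate also reaching that level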
Target sequence (P26447 whole entry, looked up): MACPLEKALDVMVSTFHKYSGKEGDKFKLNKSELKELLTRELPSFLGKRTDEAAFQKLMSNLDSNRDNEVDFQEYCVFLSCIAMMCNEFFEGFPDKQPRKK
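Test system – S100A4 monomer (human) · Compound – single-point compound testing · Schedule – 5 min incubation before reading · Probe or stimulus – TAMRA-labelled myosin IIA heavy-chain peptide probe, 5 nM · Benchmarks – neutral control DMSO, positive control TFP · Medium – Calcium-containing HEPES buffer, pH 7.2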
ERAP1 HTS inh: ERAP1 (human) enzyme inhibition; Q9NZ08; recombinant ERAP1, Leu-AMC fluorescence, 60 min; inhibition, % at 10.7 µM; 340,000 compounds, 0.15% hits; AID 652197;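 active = mean replicate inhibition of at least 30%, or all replicates individually reaching that 30% level; inactive = mean below 30% and not every replicate reaching it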;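 note: 0% = neutral control wells and 100% = L-leucinethiol positive control wells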
Active calls of the source: *; / = no result given.

SMILES	ERp5 block	PDI turbidity	FGF22 binding	S100A4 inh HTS	ERAP1 HTS inh
Cc1ccc(NC(=O)COc2ccccc2)c(NC(=O)c2ccco2)c1	29.7*	9.9	-0.1	-0.7	0.5
CCc1cccc(C)c1NC(=O)CN(C)Cc1cccc(F)c1	-0.1	-9.2	0.0	3.9	0.7
CC(C)NC(=O)Nc1ccc2c(c1)C(=O)N([C@H](C)CO)C[C@H](C)[C@@H](CN(C)C)O2	0.4	/	0.2	-14.9	-0.6
O=C(CCCN1C(=O)c2ccccc2C1=O)NC1=NCCS1	/	5.1	/	/	/
O=Cc1ccc(F)c([B-](F)(F)F)c1	1.9	-0.9	43.5*	-4.6	0.2
O=C(c1ccc(-n2nc(C(F)(F)F)c3c2CCCC3)cc1)N1CCOCC1	4.6	-3.0	43.3*	-1.6	-0.8
O=C(c1ccccc1)N1CC(=O)N2[C@H](CO)[C@@H](c3ccc(C#CC4CC4)cc3)[C@@H]2C1	-5.9	/	0.3	8.7	3.1
Cc1ccc(NC(=O)c2ccco2)c([N+](=O)[O-])c1	-1.2	6.8	43.5*	-2.4	-1.8
Cc1ccc(NC(=O)c2ccc(OC(=O)C(C)Oc3ccc(Cl)cc3C)cc2)cc1 (configuration not stated)	/	-4.6	/	/	/
CN(C)S(=O)(=O)c1ccc(C(=O)NCc2ccco2)cc1	-2.0	-1.9	43.9*	-2.4	-1.7
COc1ccc(CC(=O)Nc2ccccc2Oc2ccccc2)cc1	0.3	/	43.2*	-4.5	1.3
C=CCc1cc(/C=C/c2nc(O)c([N+](=O)[O-])c(=O)[nH]2)cc(OC)c1O	-3.3	-0.5	43.2*	3.2	6.9
Cc1ncccc1C(=O)N1CCCC(C(=O)c2ccc3c4c(cccc24)CC3)C1 (configuration not stated)	1.0	11.7	43.2*	-5.0	-0.5
Cc1ccc(C)c(NC(=O)C2CC(O)CN2C(=O)Oc2ccccc2)c1 (configuration not stated)	-4.5	2.5	-0.2	-20.2	39.3*
O=C(CC(=O)c1cccc([N+](=O)[O-])c1)Nc1ccccc1Cl	3.7	-2.2	43.9*	-0.9	-2.7
CC(C)C(=O)NNC(=O)CSc1nc(C2CCCCC2)nc2ccccc12	/	-19.7	/	/	/
O=C(CSc1nc2ccccc2[nH]1)Nc1cccc(S(=O)(=O)N2CCOCC2)c1	-1.4	-2.4	1.8*	1.4	1.8
COc1ccc(/C=C2\CCn3c2nc2ccccc2c3=O)cc1OC	/	13.9	/	/	/
CC1=C(C(=O)N2CCCCCC2)CC(CC(=O)NCCc2ccccn2)C(=O)N1Cc1ccc(C(C)(C)C)cc1 (configuration not stated)	5.2	/	-0.2	2.1	-0.5
c1ccc(CSc2ccc(-c3cccs3)nn2)nc1	-3.0	6.4	43.7*	1.7	0.9
COc1ccc2c3c([nH]c2c1)[C@H](CO)N(S(C)(=O)=O)CC31CN(CC2CCOCC2)C1	2.4	/	/	101.6*	-0.4
COc1ccc2c3c([nH]c2c1)[C@H](CO)N(C(=O)Nc1ccc(F)cc1)CC31CCN(C(=O)Nc2ccccc2)CC1	/	/	0.0	/	/
O=C(COC(=O)c1ccc(O)cc1)NCC1CCCO1 (configuration not stated)	3.7	5.9	43.2*	-3.7	-1.3
CCOC(=O)c1cc2c(n(-c3ccc(Cl)cc3)c1=O)CCCC2=O	-1.6	-4.9	43.8*	-4.5	-3.5
Cc1cccc(OCC(=O)NCC(=O)N/N=C/c2cc(Br)ccc2OCc2ccccc2)c1	3.3	-5.7	-0.1	19.0	-2.2
SMILES	ERp5 block	PDI turbidity	FGF22 binding	S100A4 inh HTS	ERAP1 HTS inh
CCOc1ccc(CN(C)c2nc(-c3cccnc3)nc3ccccc23)cc1OC	-4.3	-8.4	-0.6	-5.8	1.1
Cc1cc(C)n2nc(C(=O)N3CCN(c4ccc([N+](=O)[O-])cc4)CC3)nc2n1	1.6	-0.7	0.3	9.3	40.9*
CCc1ccc(NS(=O)(=O)c2ccc(C)c(C(=O)N3CCOCC3)c2)cc1	-0.2	3.4	0.2	10.9	83.4*
CSc1nnc(-c2cccs2)n1C	-0.4	2.3	43.0*	-2.0	3.8
Cc1cc(OC(=O)c2c(C)cc(OC(=O)c3c(C)cc(O)cc3O)cc2O)cc(O)c1C(=O)O	7.9	/	1.9*	-10.8	-0.3
Nc1[nH]c(C(=O)c2ccc(Br)cc2)c(-c2ccccc2Br)c1C(=O)NCCc1c[nH]c2ccccc12	-1.7	/	43.6*	-1.1	0.4
Cc1oc(-c2ccc3ccccc3c2)nc1CN(C)C(C)c1ccncn1 (configuration not stated)	-4.3	5.3	43.5*	-3.8	-1.9
COc1ccc2[nH]cc(CCNC(=O)CS(=O)(=O)Cc3ccccc3)c2c1	2.1	7.8	0.0	1.0	-0.6
Cc1ccccc1NC(=O)Nc1cccs1	/	-12.7	/	/	/
Cc1ccc(NC(=O)CN2C(=O)NC(Cc3ccccc3)C2=O)cc1Cl (configuration not stated)	-3.4	-1.7	0.1	0.1	1.1
Cc1ccc(NC(=O)CO/N=C(\N)c2ccccc2)cc1C	1.2	-7.1	43.2*	1.2	-0.4
O=C(Nc1ccc(Br)cc1)C1CCCN1S(=O)(=O)c1cccs1 (configuration not stated)	/	3.0	/	/	/
CCOC(=O)C1CCCN(C(=O)c2ccc3nc(-c4ccc(OC)c(OC)c4)c(-c4ccc(OC)c(OC)c4)nc3c2)C1 (configuration not stated)	12.5	6.9	0.1	10.9	33.8*
COc1ccc(NC2CC(=O)N(c3cc([N+](=O)[O-])ccc3C)C2=O)cc1 (configuration not stated)	2.6	12.9	43.2*	-3.1	3.2
Cc1nc(CN(C)C(=O)c2cc(COc3ccc4ncccc4c3)on2)cs1	-4.8	3.1	42.9*	-3.2	-2.1
CCc1nn(CC(=O)NCCCN2CCOCC2)c(=O)c2cc3sccc3n12	4.0	-2.5	0.3	4.4	-0.9
COc1ccccc1N1CCN(C(=O)CCN2C(=O)c3cccc4cccc(c34)C2=O)CC1	-5.4	-6.3	44.8*	-2.8	-0.4
O=C1C=C(N2CCOCC2)c2cccc3cccc1c23	9.9	7.9	0.0	83.2*	12.9
Cc1[nH]c(=O)[nH]c(=O)c1Cc1cccc2ccccc12	-1.7	4.0	43.3*	3.9	-9.6
Cc1ccccc1NC(=O)C1=CC=CN2CCS(=O)(=O)N=C12	-0.5	-3.6	0.0	4.7	1.3
CNC(=O)CSc1nnc(-c2ccc3c(c2)OCO3)n1C	-6.9	-11.4	43.3*	-24.9	1.2
CC1(C)Cc2ccccc2C(C(Cc2ccccc2)C(N)=O)=N1 (configuration not stated)	-2.5	4.6	43.0*	-2.7	0.2
COc1ccc(S(=O)(=O)NCCN2CCOCC2)cc1Br	-1.6	-1.2	-0.1	-11.5	1.5
NC(=O)CC[C@H](NC(=O)c1ccc(F)cc1)C(=O)N1CCN(Cc2ccc3c(c2)OCO3)CC1	3.3	5.8	43.1*	5.9	0.3
Cc1ccc(OCC(=O)Nc2ccc3c(c2)OCO3)cc1C	5.6	-4.8	0.1	2.7	-2.6
CCCc1cc(=O)oc2c(CN3CCCC3)c(O)ccc12	/	7.6	/	/	/
C[C@@H]1CN([C@@H](C)CO)S(=O)(=O)c2ccc(-c3ccccc3F)cc2O[C@@H]1CN(C)Cc1cccnc1	12.1	/	-0.1	-2.2	-3.4
